Published values gathered from unrelated publications.
CDK2 with cyclin E: Cyclin-dependent kinase 2, with cyclin E (CDK2, Homo sapiens, UniProt P24941)
CDK2: Cyclin-dependent kinase 2 (CDK2, Homo sapiens, UniProt P24941)
CDK2 with cyclin A: Cyclin-dependent kinase 2, with cyclin A (CDK2, Homo sapiens, UniProt P24941)

| Structure (SMILES) | target | observed | mode | technique | tested at | measurement | value |
| --- | --- | --- | --- | --- | --- | --- | --- |
| O=C(Nc1cccnn1)N1CCN([C@@H]2CCOc3cc(C(F)(F)F)ccc32)CC1 | CDK2 with cyclin E | cell-free assay | inhibitor | – | 20 µM | inhibition | 3% |
| Cn1cncc1[C@@](O)(COc1ccc(C#N)cc1-c1ccc(OC(F)(F)F)cc1)c1ccc(C#N)cc1 | CDK2 | cell-free assay | – | competition with immobilised ligand | 1 µM | remaining binding | 89% |
| Nc1ncc(-c2nc(N3CCOCC3)nc(N3CCOCC3)n2)c(C(F)F)n1 | CDK2 | binding | – | competition with immobilised ligand | 10 µM | remaining binding | 100% |
| C#Cc1n[nH]c2c(-c3cn([C@@H](C)c4ccccc4)c(=O)[nH]c3=O)cc(F)cc12 | CDK2 with cyclin A | enzyme activity | inhibitor | – | 0.1 µM | inhibition | 6.3% |
| Cc1ncc(C)n2nc(/C=C/c3nc(N4CCCC4)cc(N4CCOCC4)n3)nc12 | CDK2 with cyclin A | enzyme activity | inhibitor | – | 10 µM | inhibition | -3% |
| Cn1cc(-c2cccc(N3CCc4c(sc5c4CC(C)(C)C5)C3=O)c2CO)cc(Nc2ccncn2)c1=O | CDK2 with cyclin A | enzyme activity | inhibitor | – | 1 µM | inhibition | -4% |
| N#CC1(c2ccccn2)CCN(Cc2cc(C(=O)O)c(=O)n3ccccc23)CC1 | CDK2 | cell-free assay | – | competition with immobilised ligand | 1 µM | remaining binding | 100% |
| O=c1[nH]c2ccccc2n1C1CCN(Cc2ccc(-c3[nH]c4cc5ncnc5cc4nc3-c3ccccc3)cc2)CC1 | CDK2 with cyclin E | cell-free assay | – | – | 0.5 µM | remaining signal | 95.6% |
| COc1ncccc1-c1cnn2ccc(N3CCN(C(=O)OC(C)C)CC3)nc12 | CDK2 | binding | – | competition with immobilised ligand | 1 µM | remaining binding | 99% |
| Cn1cc(-c2cc(F)cc(N3CCn4c(cc5c4CCCC5)C3=O)c2CO)cc(Nc2ccc(N3CCN(C4COC4)CC3)cn2)c1=O | CDK2 with cyclin A | enzyme activity | inhibitor | – | 0.1 µM | inhibition | 7% |
| CC(C)(C)c1cc(C=C(C#N)C#N)cc(Br)c1O | CDK2 with cyclin E | enzyme activity | inhibitor | – | 0.5 µM | remaining activity | 77.6% |
